According to ChEMBL document CHEMBL3779892, “Increasing the binding affinity of VEGFR-2 inhibitors by extending their hydrophobic interaction with the active site: Design, synthesis and biological evaluation of 1-substituted-4-(4-methoxybenzyl)phthalazine derivatives” (Eur J Med Chem, 2016):

Key:
Type in all cases: functional
[1] = Growth inhibition of human IGROV1 cells at 10 uM after 48 hrs by sulforhodamine B assay; details: IGROV-1, 48 h, read-out: GI
Procedure, shortened: (§1)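 Run at NCI on the 60-line panel. Cells grown in RPMI 1640 with 5% FBS and 2 mM L-glutamine, plated at 5000–40,000 cells/well by doubling time, and held 24 h at 37 °C before dosing. Drug (DMSO stock) given at a single final 10 µM in triplicate wells for 48 h. Adherent cells fixed with cold TCA (10% final), suspension cells with 16% TCA. SRB stain read at 515 nm. Percent growth from Tz, C and Ti.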

[2] = tested on: A498; test: Growth inhibition of human A498 cells at 10 uM after 48 hrs by sulforhodamine B assay; details: A498, 48 h, read-out: GI; procedure, shortened: as §1
[3] = Growth inhibition of human SF268 cells at 10 uM after 48 hrs by sulforhodamine B assay; details: SF-268, 48 h, read-out: GI; procedure, shortened: as §1
[4] = tested on: NCI-H226; test: Growth inhibition of human NCI-H226 cells at 10 uM after 48 hrs by sulforhodamine B assay; details: NCI-H226, 48 h, read-out: GI; procedure, shortened: as §1
[5] = tested on: MDA-MB-231; test: Growth inhibition of human MDA-MB-231 cells at 10 uM after 48 hrs by sulforhodamine B assay; details: MDA-MB-231, 48 h, read-out: GI; procedure, shortened: as §1
[6] = tested on: Malme-3M; test: Growth inhibition of human MALME-3M cells at 10 uM after 48 hrs by sulforhodamine B assay; details: read-out: GI; procedure, shortened: as §1
[7] = Growth inhibition of human SKOV3 cells at 10 uM after 48 hrs by sulforhodamine B assay; details: SK-OV-3, 48 h, read-out: GI; procedure, shortened: as §1
[8] = Growth inhibition of human RXF393 cells at 10 uM after 48 hrs by sulforhodamine B assay; details: RXF 393, 48 h, read-out: GI; procedure, shortened: as §1
[9] = tested on: CCRF-CEM; test: Growth inhibition of human CCRF-CEM cells at 10 uM after 48 hrs by sulforhodamine B assay; details: read-out: GI; procedure, shortened: as §1
[10] = tested on: NCI-H23; test: Growth inhibition of human NCI-H23 cells at 10 uM after 48 hrs by sulforhodamine B assay; details: NCI-H23, 48 h, read-out: GI; procedure, shortened: as §1
[11] = tested on: NCI-H460; test: Growth inhibition of human NCI-H460 cells at 10 uM after 48 hrs by sulforhodamine B assay; details: NCI-H460, 48 h, read-out: GI; procedure, shortened: as §1
[12] = Growth inhibition of human PC3 cells at 10 uM after 48 hrs by sulforhodamine B assay; details: PC-3, 48 h, read-out: GI; procedure, shortened: as §1
[13] = Growth inhibition of human Caki1 cells at 10 uM after 48 hrs by sulforhodamine B assay; details: CAKI-1, 48 h, read-out: GI; procedure, shortened: as §1
[14] = tested on: 786-0; test: Growth inhibition of human 786-0 cells at 10 uM after 48 hrs by sulforhodamine B assay; details: 786-0, 48 h, read-out: GI; procedure, shortened: as §1
[15] = Growth inhibition of human BT549 cells at 10 uM after 48 hrs by sulforhodamine B assay; details: BT-549, 48 h, read-out: GI; procedure, shortened: as §1
[16] = Growth inhibition of human HCT116 cells at 10 uM after 48 hrs by sulforhodamine B assay; details: HCT-116, 48 h, read-out: GI; procedure, shortened: as §1
[17] = Growth inhibition of human Hs 578T cells at 10 uM after 48 hrs by sulforhodamine B assay; details: read-out: GI; procedure, shortened: as §1
[18] = tested on: KM12; test: Growth inhibition of human KM12 cells at 10 uM after 48 hrs by sulforhodamine B assay; details: KM12, 48 h, read-out: GI; procedure, shortened: as §1
[19] = Growth inhibition of human OVCAR4 cells at 10 uM after 48 hrs by sulforhodamine B assay; details: OVCAR-4, 48 h, read-out: GI; procedure, shortened: as §1
[20] = Growth inhibition of human RPMI8226 cells at 10 uM after 48 hrs by sulforhodamine B assay; details: RPMI-8226, 48 h, read-out: GI; procedure, shortened: as §1
[21] = Growth inhibition of human HCT15 cells at 10 uM after 48 hrs by sulforhodamine B assay; details: HCT-15, 48 h, read-out: GI; procedure, shortened: as §1
[22] = tested on: NCI-H522; test: Growth inhibition of human NCI-H522 cells at 10 uM after 48 hrs by sulforhodamine B assay; details: NCI-H522, 48 h, read-out: GI; procedure, shortened: as §1
[23] = Growth inhibition of human OVCAR5 cells at 10 uM after 48 hrs by sulforhodamine B assay; details: OVCAR-5, 48 h, read-out: GI; procedure, shortened: as §1

SMILES | inhibition of growth at 10 µM [1] [%] | inhibition of growth at 10 µM [2] [%] | inhibition of growth at 10 µM [3] [%] | inhibition of growth at 10 µM [4] [%] | inhibition of growth at 10 µM [5] [%] | inhibition of growth at 10 µM [6] [%] | inhibition of growth at 10 µM [7] [%] | inhibition of growth at 10 µM [8] [%] | inhibition of growth at 10 µM [9] [%] | inhibition of growth at 10 µM [10] [%] | inhibition of growth at 10 µM [11] [%] | inhibition of growth at 10 µM [12] [%] | inhibition of growth at 10 µM [13] [%] | inhibition of growth at 10 µM [14] [%] | inhibition of growth at 10 µM [15] [%] | inhibition of growth at 10 µM [16] [%] | inhibition of growth at 10 µM [17] [%] | inhibition of growth at 10 µM [18] [%] | inhibition of growth at 10 µM [19] [%] | inhibition of growth at 10 µM [20] [%] | other results
COc1ccc(Cc2nnc(Nc3cccc(OC)c3)c3ccccc23)cc1 | 33 | < 30 | < 30 | 37 | 37 | < 30 | < 30 | 32 | < 30 | < 30 | < 30 | 30 | < 30 | < 30 | < 30 | 40 | < 30 | < 30 | < 30 | 77 | inhibition of growth at 10 µM [21]: < 30%; inhibition of growth at 10 µM [22]: 63%; inhibition of growth at 10 µM [23]: < 30%
COc1ccc(Cc2nnc(Nc3ccc(Cl)c(C(F)(F)F)c3)c3ccccc23)cc1 | 32 | 46 | < 30 | 43 | 40 | < 30 | < 30 | 33 | 52 | 40 | 74 | 61 | 35 | 41 | < 30 | 73 | 34 | 52 | 45 | 94 | inhibition of growth at 10 µM [21]: 58%; inhibition of growth at 10 µM [22]: 49%; inhibition of growth at 10 µM [23]: 33%
COc1ccc(Cc2nnc(Nc3ccc(OC)cc3)c3ccccc23)cc1 | < 30 | 47 | < 30 | < 30 | 36 | < 30 | < 30 | < 30 | < 30 | < 30 | < 30 | < 30 | < 30 | < 30 | < 30 | 34 | < 30 | < 30 | < 30 | < 30 | inhibition of growth at 10 µM [21]: < 30%; inhibition of growth at 10 µM [22]: < 30%; inhibition of growth at 10 µM [23]: < 30%
COc1ccc(Cc2nnc(Nc3ccccc3)c3ccccc23)cc1 | < 30 | 35 | < 30 | < 30 | < 30 | < 30 | < 30 | < 30 | < 30 | < 30 | < 30 | < 30 | < 30 | < 30 | < 30 | < 30 | < 30 | < 30 | < 30 | 58 | inhibition of growth at 10 µM [21]: < 30%; inhibition of growth at 10 µM [22]: < 30%; inhibition of growth at 10 µM [23]: < 30%
COc1ccc(Cc2nnc(Nc3cccc(C(F)(F)F)c3)c3ccccc23)cc1 | 37 | 40 | < 30 | 40 | 46 | < 30 | < 30 | 34 | 39 | 42 | 50 | 49 | 32 | 33 | < 30 | 56 | < 30 | 40 | 31 | 87 | inhibition of growth at 10 µM [21]: 41%; inhibition of growth at 10 µM [22]: 45%; inhibition of growth at 10 µM [23]: < 30%
COc1ccc(Cc2nnc(Nc3ccc(Cl)cc3)c3ccccc23)cc1 | 36 | 53 | < 30 | 34 | 36 | < 30 | < 30 | 32 | 46 | 39 | 45 | 51 | 37 | 43 | < 30 | 66 | 35 | 30 | 33 | 69 | inhibition of growth at 10 µM [21]: 33%; inhibition of growth at 10 µM [22]: 38%; inhibition of growth at 10 µM [23]: < 30%
COc1ccc(Cc2nnc(Nc3cccc(Cl)c3)c3ccccc23)cc1 | < 30 | 34 | < 30 | 35 | 39 | < 30 | < 30 | < 30 | < 30 | < 30 | 34 | 42 | < 30 | < 30 | < 30 | 49 | < 30 | < 30 | < 30 | 89 | inhibition of growth at 10 µM [21]: 33%; inhibition of growth at 10 µM [22]: 50%; inhibition of growth at 10 µM [23]: < 30%
COc1ccc(Cc2nnc(Nc3ccc(C#N)cc3)c3ccccc23)cc1 | < 30 | 30 | < 30 | < 30 | < 30 | < 30 | < 30 | < 30 | < 30 | < 30 | < 30 | 34 | < 30 | < 30 | < 30 | < 30 | < 30 | < 30 | < 30 | < 30 | inhibition of growth at 10 µM [21]: < 30%; inhibition of growth at 10 µM [22]: < 30%; inhibition of growth at 10 µM [23]: < 30%
